Measured values from different studies.
Each line is one published result; the experiments were not run side by side.
Effect on: cell growth or viability

With `Nc1nc(NS(=O)(=O)c2ccccc2)ncc1-c1nc2ccccc2s1` the CC50 was 220 µg/mL (BGM).
The CC50 of `CCOP(=O)(OCC)[C@@H]1C[C@H](n2cc(C(=O)OC)nn2)ON1C` (relative stereo) is reported as greater than 250 µM (human T-lymphocyte; 72 h).
`Cc1ccc(C(=O)CNc2nc(NS(=O)(=O)c3ccccc3)ncc2-c2nc3ccccc3s2)cc1` has a CC50 of 170 µg/mL (BGM).
`C[C@H](NC(=O)OCc1ccccc1)C(=O)Nc1ccc(C2S/C(=N\c3cccc(F)c3)N(Cc3ccco3)C2=O)cc1` (stereo partly drawn) gave a CC50 of greater than 50 µM (Huh-7; 72 h, replicon).
For `O=C(CNc1nc(NS(=O)(=O)c2ccccc2)ncc1-c1nc2ccccc2s1)c1ccc(Cl)cc1`, the CC50 was 220 µg/mL (BGM).
`O=C1OC[C@H]2OC(O)[C@H](O)[C@@H](O)[C@@H]2OC(=O)c2cc(O)c(O)c(O)c2-c2c(O)c(O)c3oc(=O)c4c(c(O)c(O)c5oc(=O)c2c3c54)-c2c1cc(O)c(O)c2O` (mixture of isomers) gave a CC50 of greater than 5000 µM (Huh-7; MTT).
`CCOP(=O)(OCC)[C@@H]1C[C@H](n2cc(-c3nccn3C)nn2)ON1C` has a CC50 of greater than 250 µM (human T-lymphocyte; 72 h).
With `Cc1ccc2c(c1C)NC(=O)[C@]21NN=C(c2ccccc2)S1` the CC50 was 28.6 µM (Huh-7; MTT; 24 h).
The CC50 of `CCOP(=O)(OCC)[C@@H]1C[C@@H](n2cc(-c3ccccn3)nn2)ON1C` (racemic) is reported as greater than 250 µM (human T-lymphocyte; 72 h).
`N=C(N)c1ccc(OCCCCCOc2ccc(C(=N)N)cc2)cc1` gave a CC50 of 9.24 µM (Huh-7; MTT; 24 h).
`CCOP(=O)(OCC)[C@@H]1C[C@H](n2cc(Cn3cnc4c(N)ncnc43)nn2)ON1C` (relative stereo) gave a CC50 of greater than 250 µM (human T-lymphocyte; 72 h).
`COc1ccc(NC(=O)N2CCCCN3[C@H](COCCC(=O)O)[C@H](c4ccc(C#Cc5ccccc5)cc4)[C@@H]3C2)cc1` gave a CC50 of greater than 40 µM (HEK-293T).
`O[C@@H](c1cc(C(F)(F)F)nc2c(C(F)(F)F)cccc12)[C@H]1CCCCN1` has a CC50 of 15.9 µM (Huh-7; MTT; 24 h).
For `CCO[C@@H](Cc1ccc(OCCn2c(C)ccc2-c2ccc(SC)cc2)cc1)C(=O)O`, the CC50 was greater than 50 µM (LX-2; ATP luminescence; 48 h, serum-free).
`O=C(O)c1ccc(-n2nc(-c3ccccc3O)nc2-c2ccccc2O)cc1` has a CC50 of greater than 200 µM (Huh-7; MTT; 24 h).
With `CCOP(=O)(OCC)[C@@H]1C[C@H](n2cc(-c3ccccc3)nn2)ON1C` the CC50 was greater than 250 µM (human T-lymphocyte; 72 h).
`Cc1cc(NCCc2ccccc2)nc(NC(=N)Nc2ccc(Cl)cc2)n1` gave a CC50 of 15.2 µM (Huh-7; MTT; 24 h).
`O=C(CNc1nc(NS(=O)(=O)c2ccccc2)ncc1-c1nc2ccccc2s1)c1ccc(Br)cc1` gave a CC50 of 220 µg/mL (BGM).
For `O=C1O[C@H]2[C@@H]3OC(=O)c4cc(O)c(O)c(O)c4-c4c(O)c(O)c5oc(=O)c6c(c(O)c(O)c7oc(=O)c4c5c76)-c4c(cc(O)c(O)c4O)C(=O)OC[C@H]3OC(O)[C@@H]2OC(=O)c2cc(O)c(O)c(O)c2-c2c1cc(O)c(O)c2O` (mixture of isomers), the CC50 was greater than 5000 µM (Huh-7; MTT).
The CC50 of `CCOP(=O)(OCC)[C@@H]1C[C@@H](n2cc(Cn3ccc(NC(C)=O)nc3=O)nn2)ON1C` (racemic) is reported as greater than 250 µM (human T-lymphocyte; 72 h).
`CCOc1ccc(-c2nc(CNCCc3ccc(F)cc3)cs2)cc1` has a CC50 of 87.8 µM (Huh-7; MTT; 24 h).
`Nc1nc(NS(=O)(=O)c2ccccc2)nc(-c2ccc(Cl)cc2)c1-c1nc2ccccc2s1` has a CC50 of 230 µg/mL (BGM).
For `O=C(O)/C=C/C=C/c1cccc(Oc2cc(Cl)cc(Cl)c2)c1`, the CC50 was greater than 200 µM (Huh-7; MTT; 24 h).
The CC50 of `CCOP(=O)(OCC)[C@@H]1C[C@@H](n2cc(-c3cccc(F)c3)nn2)ON1C` (racemic) is reported as greater than 250 µM (human T-lymphocyte; 72 h).
`CC(C)OC(=O)C(C)(C)Oc1ccc(C(=O)c2ccc(Cl)cc2)cc1` gave a CC50 of greater than 50 µM (LX-2; ATP luminescence; 48 h, serum-free).
For `CCOP(=O)(OCC)[C@@H]1C[C@H](n2cc(-c3ccc(F)cc3F)nn2)ON1C`, the CC50 was no less than 250 µM (human T-lymphocyte; 72 h).
The CC50 of `C[C@@H](c1cc(Cl)cc(Cl)c1)N(C)c1ncc2c(N)nc(N)nc2n1` is reported as 57.6 µM (Huh-7; MTT; 24 h).
